# Data taken from ChEMBL document CHEMBL1155468, “Syntheses and evaluation of anticonvulsant profile and teratogenicity of novel amide derivatives of branched aliphatic carboxylic acids with 4-aminobenzensulfonamide” (J Med Chem, 2010).
# Active and inactive are the calls of the source. No cut-off for these calls is given here.
# Columns and labels:
# Rattus norvegicus [1] = assay: Anticonvulsant activity in po dosed rat assessed as inhibition of maximal electroshock-induced seizures
# Rattus norvegicus [2] = species on record: Rattus norvegicus; assay: Protective index, ratio of TD50 for rat to ED50 for maximal electroshock-induced rat seizure model
# Mus musculus [3] = assay: Anticonvulsant activity in CF1 albino mouse assessed as inhibition of subcutaneous pentylenetetrazole-induced seizures at 300 mg/kg, ip after 4 hrs; type: functional, organism-based; design: dose 300 mg/kg
# How it was run: (§1)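 Adult male CF no. 1 albino mice (18-25 g) dosed ip with compound suspended in 0.5% methylcellulose (0.01 mL/g). Convulsant: pentylenetetrazol dissolved in 0.9% saline as a 0.85% solution for mice, given subcutaneously.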
# Mus musculus [4] = assay: Neurotoxicity in CF1 albino mouse assessed as motor impairment at 30 mg/kg, ip after 4 hrs; type: toxicity, organism-based; design: dose 30 mg/kg, route intraperitoneal; conditions: in vivo
# Mus musculus [5] = assay: Anticonvulsant activity in CF1 albino mouse assessed as inhibition of subcutaneous pentylenetetrazole-induced seizures at 30 mg/kg, ip after 4 hrs; type: functional, organism-based; design: dose 30 mg/kg
# How it was run: as §1
# Mus musculus [6] = assay: Anticonvulsant activity in CF1 albino mouse assessed as inhibition of subcutaneous pentylenetetrazole-induced seizures at 30 mg/kg, ip after 0.5 hrs; type: functional, organism-based; design: dose 30 mg/kg
# How it was run: as §1
# Mus musculus [7] = assay: Anticonvulsant activity in CF1 albino mouse assessed as inhibition of maximal electroshock-induced seizures at 100 mg/kg, ip after 0.5 hrs; type: functional, organism-based; design: dose 100 mg/kg
# How it was run: (§2)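 Test compounds suspended in 0.5% methylcellulose and given ip to adult male CF no. 1 albino mice (18-25 g) at 0.01 mL/g body weight before maximal electroshock challenge.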
# Mus musculus [8] = assay: Neurotoxicity in CF1 albino mouse assessed as motor impairment at 100 mg/kg, ip after 4 hrs; type: toxicity, organism-based; design: dose 100 mg/kg, route intraperitoneal; conditions: in vivo
# Rattus norvegicus [9] = assay: Anticonvulsant activity in Sprague-Dawley rat assessed as inhibition of maximal electroshock-induced seizures at 30 mg/kg, po after 1 hr
# Rattus norvegicus [10] = assay: Anticonvulsant activity in Sprague-Dawley rat assessed as inhibition of maximal electroshock-induced seizures at 30 mg/kg, po after 15 mins
# Mus musculus [11] = assay: Neurotoxicity in CF1 albino mouse assessed as motor impairment at 100 mg/kg, ip after 0.5 hrs; type: toxicity, organism-based; design: dose 100 mg/kg, route intraperitoneal; conditions: in vivo
# Mus musculus [12] = assay: Anticonvulsant activity in CF1 albino mouse assessed as inhibition of maximal electroshock-induced seizures at 100 mg/kg, ip after 4 hrs; type: functional, organism-based; design: dose 100 mg/kg
# How it was run: as §2
# Mus musculus [13] = assay: Neurotoxicity in CF1 albino mouse assessed as motor impairment at 300 mg/kg, ip after 0.5 hrs; type: toxicity, organism-based; design: dose 300 mg/kg, route intraperitoneal; conditions: in vivo
# Mus musculus [14] = assay: Anticonvulsant activity in CF1 albino mouse assessed as inhibition of subcutaneous pentylenetetrazole-induced seizures at 100 mg/kg, ip after 0.5 hrs; type: functional, organism-based; design: dose 100 mg/kg
# How it was run: as §1
# Mus musculus [15] = assay: Anticonvulsant activity in CF1 albino mouse assessed as inhibition of subcutaneous pentylenetetrazole-induced seizures at 300 mg/kg, ip after 0.5 hrs; type: functional, organism-based; design: dose 300 mg/kg
# How it was run: as §1
# Rattus norvegicus [16] = assay: Neurotoxicity in Sprague-Dawley rat assessed as motor impairment at 30 mg/kg, po after 0.25 to 4 hrs; conditions: in vivo
# Rattus norvegicus [17] = assay: Anticonvulsant activity in Sprague-Dawley rat assessed as inhibition of maximal electroshock-induced seizures at 30 mg/kg, po after 2 hrs
# Mus musculus [18] = assay: Anticonvulsant activity in CF1 albino mouse assessed as inhibition of maximal electroshock-induced seizures at 300 mg/kg, ip after 4 hrs; type: functional, organism-based; design: dose 300 mg/kg
# How it was run: as §2
# Rattus norvegicus [19] = assay: Anticonvulsant activity in Sprague-Dawley rat assessed as inhibition of maximal electroshock-induced seizures at 30 mg/kg, po after 30 mins
# Mus musculus [20] = assay: Anticonvulsant activity in CF1 albino mouse assessed as inhibition of maximal electroshock-induced seizures at 30 mg/kg, ip after 0.5 hrs; type: functional, organism-based; design: dose 30 mg/kg
# How it was run: as §2
# Mus musculus [21] = assay: Anticonvulsant activity in CF1 albino mouse assessed as inhibition of maximal electroshock-induced seizures at 30 mg/kg, ip after 4 hrs; type: functional, organism-based; design: dose 30 mg/kg
# How it was run: as §2
# Mus musculus [22] = assay: Anticonvulsant activity in CF1 albino mouse assessed as inhibition of maximal electroshock-induced seizures at 300 mg/kg, ip after 0.5 hrs; type: functional, organism-based; design: dose 300 mg/kg
# How it was run: as §2
# Mus musculus [23] = assay: Neurotoxicity in CF1 albino mouse assessed as motor impairment at 30 mg/kg, ip after 0.5 hrs; type: toxicity, organism-based; design: dose 30 mg/kg, route intraperitoneal; conditions: in vivo
# Mus musculus [24] = assay: Neurotoxicity in CF1 albino mouse assessed as motor impairment at 300 mg/kg, ip after 4 hrs; type: toxicity, organism-based; design: dose 300 mg/kg, route intraperitoneal; conditions: in vivo
# Mus musculus [25] = assay: Anticonvulsant activity in CF1 albino mouse assessed as inhibition of subcutaneous pentylenetetrazole-induced seizures at 100 mg/kg, ip after 4 hrs; type: functional, organism-based; design: dose 100 mg/kg
# How it was run: as §1
# Rattus norvegicus [26] = assay: Anticonvulsant activity in Sprague-Dawley rat assessed as inhibition of maximal electroshock-induced seizures at 30 mg/kg, po after 4 hrs
SMILES,Activity (Mus musculus [3]),Activity (Mus musculus [4]),Activity (Mus musculus [5]),Activity (Mus musculus [6]),Activity (Mus musculus [7]),Activity (Mus musculus [8]),Activity (Rattus norvegicus [10]),Activity (Mus musculus [11]),Activity (Mus musculus [13]),Activity (Mus musculus [14]),Activity (Mus musculus [15]),Activity (Rattus norvegicus [16]),Activity (Mus musculus [18]),Activity (Rattus norvegicus [19]),Activity (Mus musculus [20]),Activity (Mus musculus [21]),Activity (Mus musculus [22]),Activity (Mus musculus [23]),Activity (Mus musculus [24]),Activity (Mus musculus [25]),also measured
CC1(C)C(C(=O)Nc2ccc(S(N)(=O)=O)cc2)C1(C)C,,,,,,,,,,,,,,,,,,,,,ED50 (Rattus norvegicus [1]): 26 mg/kg
CCCC(CCC)C(=O)Nc1nnc(S(N)(=O)=O)s1,,,,,,,,,,,,,,,,,,,,,Ratio TD50/ED50 (Rattus norvegicus [2]): >50
CC(C)C(C(=O)Nc1ccc(S(N)(=O)=O)cc1)C(C)C,inactive,Non-toxic,inactive,inactive,inactive,Non-toxic,inactive,Non-toxic,Non-toxic,inactive,inactive,Non-toxic,inactive,inactive,inactive,inactive,inactive,Non-toxic,Non-toxic,inactive,Activity (Rattus norvegicus [9]): inactive; Activity (Mus musculus [12]): inactive; Activity (Rattus norvegicus [17]): inactive
CCC(C)C(CC)C(=O)Nc1ccc(S(N)(=O)=O)cc1 (centres undefined),inactive,Non-toxic,inactive,inactive,,Non-toxic,inactive,Non-toxic,Non-toxic,inactive,inactive,Non-toxic,Active,inactive,inactive,inactive,,Non-toxic,Non-toxic,inactive,Activity (Mus musculus [12]): Active; Activity (Rattus norvegicus [17]): Active
CC(C)(C)C(=O)NCc1ccc(S(N)(=O)=O)cc1,inactive,Non-toxic,inactive,inactive,inactive,Non-toxic,,Non-toxic,Non-toxic,inactive,inactive,,inactive,,inactive,inactive,inactive,Non-toxic,Non-toxic,inactive,Activity (Mus musculus [12]): inactive
CC1(C)C(C(=O)Nc2nnc(S(N)(=O)=O)s2)C1(C)C,,,,,,,,,,,,,,,,,,,,,Ratio TD50/ED50 (Rattus norvegicus [2]): >50
CCC(CC)C(=O)NCCc1ccc(S(N)(=O)=O)cc1,inactive,Non-toxic,inactive,inactive,inactive,Non-toxic,,Non-toxic,Non-toxic,inactive,inactive,Non-toxic,Active,,inactive,Active,inactive,Non-toxic,Non-toxic,inactive,
CCCC(C(=O)Nc1ccc(S(N)(=O)=O)cc1)C(C)(C)C (centres undefined),inactive,Non-toxic,inactive,inactive,inactive,Non-toxic,,Non-toxic,Non-toxic,inactive,inactive,Non-toxic,inactive,inactive,inactive,inactive,inactive,Non-toxic,Non-toxic,inactive,Activity (Rattus norvegicus [9]): inactive; Activity (Mus musculus [12]): inactive; Activity (Rattus norvegicus [17]): inactive; Activity (Rattus norvegicus [26]): inactive
CCC(C(=O)Nc1ccc(S(N)(=O)=O)cc1)C(C)(C)C (centres undefined),inactive,Non-toxic,inactive,inactive,inactive,Non-toxic,inactive,Non-toxic,Non-toxic,inactive,inactive,Non-toxic,Active,inactive,inactive,inactive,inactive,Non-toxic,Non-toxic,inactive,Activity (Rattus norvegicus [9]): inactive
CC(C)C(C(=O)Nc1ccc(S(N)(=O)=O)cc1)C(C)(C)C (centres undefined),inactive,Non-toxic,inactive,inactive,,Non-toxic,inactive,Non-toxic,Non-toxic,inactive,inactive,Non-toxic,Active,inactive,inactive,inactive,inactive,Non-toxic,Non-toxic,inactive,ED50 (Rattus norvegicus [1]): 18 mg/kg; Ratio TD50/ED50 (Rattus norvegicus [2]): >27.7; Activity (Rattus norvegicus [9]): inactive; Activity (Mus musculus [12]): Active; Activity (Rattus norvegicus [17]): inactive
CCCC(CCC)C(=O)Nc1ccc(S(N)(=O)=O)cc1,,,,,,,,,,,,,,,,,,,,,ED50 (Rattus norvegicus [1]): 21 mg/kg
CCC(C)C(C(=O)Nc1ccc(S(N)(=O)=O)cc1)C(C)C (centres undefined),inactive,Non-toxic,inactive,inactive,inactive,Non-toxic,inactive,Non-toxic,Non-toxic,inactive,inactive,Non-toxic,inactive,inactive,inactive,inactive,inactive,Non-toxic,Non-toxic,inactive,Activity (Mus musculus [12]): inactive; Activity (Rattus norvegicus [17]): inactive; Activity (Rattus norvegicus [26]): inactive
CC(C)(C)CC(=O)NCc1ccc(S(N)(=O)=O)cc1,inactive,Non-toxic,inactive,inactive,inactive,Non-toxic,inactive,Non-toxic,Non-toxic,inactive,inactive,Non-toxic,Active,inactive,inactive,inactive,inactive,Non-toxic,Non-toxic,inactive,
